Data from ChEMBL document CHEMBL5154715, “Phenolic Lipids Derived from Cashew Nut Shell Liquid to Treat Metabolic Diseases” (J Med Chem, 2022).
Activity calls are given as the source filed them. The rule behind the calls is not given here.

Assays:
[1] = biological target: T1, Peroxisome proliferator-activated receptor alpha (Homo sapiens) (UniProt Q07869); test: Agonist activity at human PPARalpha transfected in HEK293 cells assessed as relative luciferase unit at 50 uM measured after 16 hrs by luciferase reporter gene assay; assay type: cell-based; settings: filed as agonist
T1 sequence (whole entry): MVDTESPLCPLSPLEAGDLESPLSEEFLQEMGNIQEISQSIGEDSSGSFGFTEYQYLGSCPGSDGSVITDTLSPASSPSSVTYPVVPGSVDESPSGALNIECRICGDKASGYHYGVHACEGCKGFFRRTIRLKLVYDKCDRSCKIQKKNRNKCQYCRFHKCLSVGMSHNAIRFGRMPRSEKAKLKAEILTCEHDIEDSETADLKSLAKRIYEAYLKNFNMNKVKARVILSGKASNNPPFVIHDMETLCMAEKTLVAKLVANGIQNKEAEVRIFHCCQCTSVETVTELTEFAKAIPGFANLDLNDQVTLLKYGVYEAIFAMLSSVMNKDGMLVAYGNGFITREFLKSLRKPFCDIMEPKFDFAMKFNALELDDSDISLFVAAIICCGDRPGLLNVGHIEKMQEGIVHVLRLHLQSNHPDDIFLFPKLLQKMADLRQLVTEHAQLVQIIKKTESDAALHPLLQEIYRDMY
Summary of the method: (§1)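 GAL4-hPPAR (α or γ) plus UAS-luciferase and β-galactosidase transiently co-transfected into HEK293 cells, then treated with 50 μM compound for 16 h. RLU = luciferase/β-galactosidase × time, vehicle (DMSO) set to 1. Mean ± SD, N = 3; one-way ANOVA with Holm–Šidák vs vehicle.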

[2] = biological target: T2, Peroxisome proliferator-activated receptor alpha (Homo sapiens, UniProt Q07869); test: Agonist activity at human PPARalpha expressed in HEK293 cells by luciferase/beta-galactosidase reporter gene assay; assay type: cell-based
T2 sequence (Q07869 whole entry): T1 sequence (whole entry)
Summary of the method: (§2)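 HEK293 cells in charcoal-stripped FBS, calcium phosphate co-transfected with GAL4-hPPAR LBD fusion, UAS-luciferase and β-galactosidase. Ligand added 6–8 h post transfection, full dose–response, harvested 14–16 h later. Luciferase normalized to β-galactosidase.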

[3] = biological target: T1, Peroxisome proliferator-activated receptor alpha (Homo sapiens); test: Agonist activity at human PPARalpha expressed in HEK293 cells assessed as maximal activity by luciferase/beta-galactosidase reporter gene assay relative to GW7647; assay type: cell-based; summary of the method: as §2
[4] = biological target: T3, Peroxisome proliferator-activated receptor gamma (Homo sapiens) (UniProt P37231); test: Agonist activity at human PPARgamma transfected in HEK293 cells assessed as relative luciferase unit at 50 uM measured after 16 hrs by luciferase reporter gene assay; assay type: cell-based; settings: filed as agonist; summary of the method: as §1
T3 sequence (whole entry): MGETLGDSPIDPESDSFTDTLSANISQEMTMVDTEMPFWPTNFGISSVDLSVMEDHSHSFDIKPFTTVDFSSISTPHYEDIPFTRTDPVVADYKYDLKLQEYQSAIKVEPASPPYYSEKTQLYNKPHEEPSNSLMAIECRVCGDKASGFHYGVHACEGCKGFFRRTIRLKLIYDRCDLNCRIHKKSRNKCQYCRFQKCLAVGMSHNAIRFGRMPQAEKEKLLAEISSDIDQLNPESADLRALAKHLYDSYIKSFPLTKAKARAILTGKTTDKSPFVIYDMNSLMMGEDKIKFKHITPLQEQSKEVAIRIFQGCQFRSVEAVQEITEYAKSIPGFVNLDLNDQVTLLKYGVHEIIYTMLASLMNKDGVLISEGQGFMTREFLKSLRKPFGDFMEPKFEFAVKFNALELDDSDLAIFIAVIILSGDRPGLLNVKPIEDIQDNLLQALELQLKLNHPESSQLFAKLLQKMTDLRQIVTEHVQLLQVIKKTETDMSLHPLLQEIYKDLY

[5] = biological target: T4, Peroxisome proliferator-activated receptor gamma (Homo sapiens, UniProt P37231); test: Agonist activity at human PPARgamma expressed in HEK293 cells by luciferase/beta-galactosidase reporter gene assay; assay type: cell-based; summary of the method: as §2
T4 sequence (P37231 whole entry): T3 sequence (whole entry)

[6] = biological target: T5, Peroxisome proliferator-activated receptor alpha (Mus musculus) (UniProt P23204); test: Agonist activity at human PPARalpha in mouse hepatocytes assessed as induction of fabp1 mRNA expression at 50 uM incubated for 16 hrs by quantitative real-time PCR analysis; assay type: cell-based; settings: Hepatocyte, filed as agonist
T5 sequence (whole entry): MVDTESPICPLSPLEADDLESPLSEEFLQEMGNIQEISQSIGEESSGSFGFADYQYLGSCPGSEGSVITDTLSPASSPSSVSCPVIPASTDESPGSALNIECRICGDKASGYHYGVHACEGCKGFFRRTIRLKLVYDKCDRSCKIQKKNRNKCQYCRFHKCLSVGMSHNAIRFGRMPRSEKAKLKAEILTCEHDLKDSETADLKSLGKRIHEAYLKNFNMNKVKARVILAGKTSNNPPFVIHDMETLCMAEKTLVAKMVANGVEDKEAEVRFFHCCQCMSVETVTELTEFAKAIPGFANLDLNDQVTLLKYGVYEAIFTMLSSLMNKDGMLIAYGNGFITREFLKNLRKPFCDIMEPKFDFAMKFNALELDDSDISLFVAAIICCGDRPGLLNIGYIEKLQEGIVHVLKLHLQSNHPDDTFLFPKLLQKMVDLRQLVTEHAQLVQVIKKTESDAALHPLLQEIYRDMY
Summary of the method: (§3)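 Collagenase-perfused mouse primary hepatocytes from WT mice, plated 2 h in attachment medium, overnight in M199 with 5% charcoal-stripped FBS and 1 nM insulin. Treated next day in serum-free M199 with 50 μM compound for 16 h. RNA qPCR (SYBR Green), comparative Ct method.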

[7] = biological target: T5, Peroxisome proliferator-activated receptor alpha (Mus musculus); test: Agonist activity at human PPARalpha in mouse hepatocytes assessed as induction of cd36 mRNA expression at 50 uM incubated for 16 hrs by quantitative real-time PCR analysis; assay type: cell-based; settings: Hepatocyte, filed as agonist; summary of the method: as §3
[8] = biological target: T5, Peroxisome proliferator-activated receptor alpha (Mus musculus); test: Agonist activity at human PPARalpha in mouse hepatocytes assessed as induction of Pdk4 mRNA expression at 50 uM incubated for 16 hrs by quantitative real-time PCR analysis; assay type: cell-based; settings: Hepatocyte, filed as agonist; summary of the method: as §3
[9] = biological target: T6, Peroxisome proliferator-activated receptor delta (Homo sapiens) (UniProt Q03181)
T6 sequence (whole entry): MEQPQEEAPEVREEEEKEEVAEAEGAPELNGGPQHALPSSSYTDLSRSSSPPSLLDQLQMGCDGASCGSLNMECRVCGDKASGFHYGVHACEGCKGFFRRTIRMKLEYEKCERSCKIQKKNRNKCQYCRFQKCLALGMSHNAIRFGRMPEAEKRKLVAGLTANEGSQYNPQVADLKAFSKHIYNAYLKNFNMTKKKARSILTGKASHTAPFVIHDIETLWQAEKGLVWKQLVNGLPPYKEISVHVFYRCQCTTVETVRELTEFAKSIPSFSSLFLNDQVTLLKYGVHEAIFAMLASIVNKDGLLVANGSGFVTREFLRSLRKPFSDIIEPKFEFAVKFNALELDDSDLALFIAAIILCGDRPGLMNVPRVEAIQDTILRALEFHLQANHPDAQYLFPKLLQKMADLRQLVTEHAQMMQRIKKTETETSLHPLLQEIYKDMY

[10] = biological target: T7, Peroxisome proliferator-activated receptor gamma (Mus musculus) (UniProt P37238); test: Agonist activity at human PPARgamma in mouse 3T3-L1 cells assessed as induction of Glut4 mRNA expression at 25 uM incubated for 11 days by quantitative real-time PCR analysis; settings: filed as agonist, time 11.0 day
T7 sequence (whole entry): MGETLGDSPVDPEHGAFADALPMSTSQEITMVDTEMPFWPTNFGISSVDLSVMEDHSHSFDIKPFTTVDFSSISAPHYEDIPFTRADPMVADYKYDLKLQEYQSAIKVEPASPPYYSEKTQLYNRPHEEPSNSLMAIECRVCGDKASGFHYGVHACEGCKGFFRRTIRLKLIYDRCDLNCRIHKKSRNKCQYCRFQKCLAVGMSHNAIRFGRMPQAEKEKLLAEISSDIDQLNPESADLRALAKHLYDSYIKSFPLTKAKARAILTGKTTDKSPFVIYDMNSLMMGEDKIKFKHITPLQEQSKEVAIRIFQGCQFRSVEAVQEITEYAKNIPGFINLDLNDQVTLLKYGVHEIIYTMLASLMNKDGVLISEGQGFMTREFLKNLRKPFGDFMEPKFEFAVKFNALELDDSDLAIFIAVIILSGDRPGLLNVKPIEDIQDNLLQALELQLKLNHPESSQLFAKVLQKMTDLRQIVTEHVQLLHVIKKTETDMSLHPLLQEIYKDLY

[11] = biological target: T7, Peroxisome proliferator-activated receptor gamma (Mus musculus); test: Agonist activity at human PPARgamma in mouse 3T3-L1 cells assessed as induction of Adipoq-mRNA expression at 25 uM incubated for 11 days by quantitative real-time PCR analysis; settings: filed as agonist, time 11.0 day
[12] = biological target: T5, Peroxisome proliferator-activated receptor alpha (Mus musculus); test: Agonist activity at human PPARalpha in mouse hepatocytes assessed as induction of Fgf21 mRNA expression at 50 uM incubated for 16 hrs by quantitative real-time PCR analysis; assay type: cell-based; settings: Hepatocyte, filed as agonist; summary of the method: as §3
[13] = Metabolic stability in C57BL/6 mouse liver microsomes assessed as half life; assay type: ADME, Microsome; settings: time 2 min
[14] = Metabolic stability in C57BL/6 mouse liver microsomes assessed as parent compound remaining incubated for 120 mins; assay type: ADME, Microsome; settings: read-out: Stability
[15] = biological target: T7, Peroxisome proliferator-activated receptor gamma (Mus musculus); test: Agonist activity at human PPARgamma in mouse 3T3-L1 cells assessed as induction of adipogenic differentiation at 25 uM measured after 11 days by Oil Red O staining analysis; assay type: cell-based; settings: filed as agonist, time 11.0 day
Summary of the method: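 3T3-L1 cells differentiated for 11 days (IBMX/dexamethasone/insulin induction, then insulin, then maintenance medium) with 25 μM compound or 10 μM rosiglitazone from day 0. Cells formalin-fixed and stained with 0.6% Oil Red O. Lipid quantified spectrophotometrically after dye extraction.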

[16] = biological target: T3, Peroxisome proliferator-activated receptor gamma (Homo sapiens); test: Agonist activity at human PPARgamma expressed in HEK293 cells assessed as maximal activity by luciferase/beta-galactosidase reporter gene assay relative to rosiglitazone; assay type: cell-based; summary of the method: as §2
[17] = biological target: T1, Peroxisome proliferator-activated receptor alpha (Homo sapiens); test: Stabilization of human PPARalpha LBD assessed as change in melting temperature at 25 uM by thermal shift assay
Summary of the method: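 Purified hPPAR LBD at 1 mg/mL (∼25 μM) with ligand (α-LBD at 25 μM; γ- and δ-LBD at 50 μM). Static light scattering at 473 nm from 25 to 70 °C in 0.5 °C steps, 1 °C/min. Tm from four-parameter fit; ΔTm relative to DMSO; mean ± SEM, N = 3.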

[18] = biological target: T3, Peroxisome proliferator-activated receptor gamma (Homo sapiens); test: Stabilization of human PPARgamma LBD assessed as change in melting temperature at 50 uM by thermal shift assay
[19] = biological target: T6, Peroxisome proliferator-activated receptor delta (Homo sapiens); test: Stabilization of human PPARdelta LBD assessed as change in melting temperature at 50 uM by thermal shift assay

Compound	Activity [1]	EC50 [2]	Emax [3]	Activity [4]	EC50 [5]	Activity [7]	Activity [8]	EC50 ([9]; HEK293, filed as agonist)	other results
CCCCCCCCCCCCCC(=O)O [MYRISTIC ACID]	Active	13 µM	30%						
CCCCCC/C=C\CCCCCCCc1cccc(OCC(=O)OCC)c1	Active	4.4 µM	30%	Active	> 50 µM	Active	Active	7.1 µM	Activity [6]: Active; Activity [10]: Active; Activity [11]: Active
CC(C)(Sc1ccc(CCN(CCCCC2CCCCC2)C(=O)NC2CCCCC2)cc1)C(=O)O						Active	Active		Activity [6]: Active; Activity [12]: Active
CCCCCCCCCCCCCCCc1ccc(C(=O)O)c(O)c1	Active	8.9 µM	30%				Active		Activity [12]: Active
CCCCCCCCCCCCCCCc1cccc(OCC(=O)OCC)c1	Active		30%	Active	29 µM				half-life [13]: 66 min; remaining at 2 h [14]: 28%; Activity [15]: Active; Emax [16]: 30%; ΔTm [17]: -4.5 °C; EC50 ([9]; HEK293): > 100 µM; ΔTm [18]: -3 °C; ΔTm [19]: 1.2 °C
CCCCCCCCCCCCCCCCCC(=O)O [STEARIC ACID]	Active	40 µM	30%						
CCCCCCCC/C=C\CCCCCCCC(=O)O [OLEIC ACID]	Active	36 µM						47 µM	Emax ([3]; filed as agonist): > 90%
CCCCCC/C=C\CCCCCCCc1cccc(OC(C)(C)C(=O)OCC)c1	Active	67 µM	30%	Active	> 50 µM	Active			Activity [6]: Active; EC50 ([9]; HEK293): > 100 µM
CCCCCCCCCCCCCCCc1cccc(O)c1C(=O)O [ANACARDIC ACID]	Active	3.5 µM	30%	Active	17 µM		Active	68 µM	Emax ([16]; filed as agonist): > 90%
CCCCCCCCCC(=O)O [DECANOIC ACID]	Active	31 µM	30%						
CCCCCCCCCCCCCCCc1ccc(C(=O)O)c(OC)c1	Active	17 µM	30%	Active	8.1 µM				Emax [16]: 30%
CCCCCC/C=C\CCCCCCCc1cccc(OCC(=O)O)c1	Active	21 µM		Active	> 50 µM	Active		70 µM	Emax ([3]; filed as agonist): > 90%
CCCCCCCCCCCCCCCc1cccc(OC)c1C(=O)O	Active		30%				Active		Activity [12]: Active
